Laboratory results: ChEMBL document CHEMBL1143652, “Joys of molecules. 2. Endeavors in chemical biology and medicinal chemistry” (J Med Chem, 2005)
Several values for one entry are separate records, joined by “and”; a condition that tells them apart may be missing. Identical values can stand only once. Values belong to the molecule of their own block, whether it stands above or below them.

How the values were obtained:
1A9 = assay: Cytotoxicity against 1A9 human ovarian carcinoma cells; format: functional, cell-based
OVCAR-3 = assay: Cytotoxicity by measuring inhibitory concentration against ovcar-3 tumor cell line; format: functional, cell-based, Homo sapiens
Bacteria = assay: Minimum inhibitory concentration against bacterial strains; format: functional
[1] = Antiproliferation activity against cancer cell lines by mixed-lymphocyte-reaction proliferation assay; format: functional, cell-based; conditions: Homo sapiens
[2] = molecular target: Tubulin beta-4B chain (Homo sapiens) (UniProt P68371); assay: (§1) Tubulin polymerization at a concentration of 100 uM incubated for 90 minutes; format: functional
How it was run: (§2)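 Tubulin polymerization was read as percent polymerization, with test drug at 100 µM and a 90 min incubation.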

[3] = molecular target: Tubulin beta-4B chain (Homo sapiens) (UniProt P68371); assay: as §1; how it was run: as §2
Nucleic Acid = assay: Binding affinity towards DNA extracted from MOLT-4 cells; format: cell-free; conditions: Homo sapiens

Tubulin beta-4B chain (Homo sapiens), sequence (P68371 whole entry): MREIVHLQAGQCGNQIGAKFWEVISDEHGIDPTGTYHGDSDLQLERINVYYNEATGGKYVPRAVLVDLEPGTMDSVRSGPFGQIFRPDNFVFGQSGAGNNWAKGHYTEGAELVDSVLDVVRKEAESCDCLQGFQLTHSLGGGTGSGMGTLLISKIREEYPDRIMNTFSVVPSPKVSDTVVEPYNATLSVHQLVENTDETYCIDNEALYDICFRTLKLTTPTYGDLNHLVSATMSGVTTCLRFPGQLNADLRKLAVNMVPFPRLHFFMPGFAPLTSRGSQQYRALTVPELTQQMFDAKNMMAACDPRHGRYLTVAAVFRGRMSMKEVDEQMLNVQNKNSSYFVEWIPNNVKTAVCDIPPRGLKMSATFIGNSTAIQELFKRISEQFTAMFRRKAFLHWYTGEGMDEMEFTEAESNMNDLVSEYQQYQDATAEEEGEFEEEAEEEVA

SMILES: CC/C=C\C=C/C(=O)N/C=C/C[C@H]1C[C@H]2C[C@H](OC(C)=O)C[C@H](Cc3cccc(O)c3C(=O)O1)O2
IC50 (1A9): 0.0032 µM

SMILES: CC(=O)OC1C(=O)[C@@]2(C)[C@H]([C@H](OC(=O)c3ccc(N(C)C)cc3)[C@]3(O)C[C@H](OC(=O)[C@H](O)[C@@H](NC(=O)c4ccccc4)c4ccccc4)C(C)=C1C3(C)C)[C@]1(OC(C)=O)CO[C@@H]1C[C@@H]2O (stereo partly drawn)
IC50 (OVCAR-3; Homo sapiens, OVCAR-3): 2.21 µM
IC50 (OVCAR-3; ovcar-3): 2.2 µM

SMILES: O=C(/C=C/c1ccccc1)N/C=C/C[C@H]1C[C@H]2C[C@H](O)C[C@H](Cc3cccc(O)c3C(=O)O1)O2
IC50 (1A9): 0.05 µM

MIC (Bacteria): 0.11 ug m/L
SMILES: Cc1cccc(C)c1SSCCNC(=O)/C(Cc1cccc(Br)c1)=N/O

SMILES: CCCCCCCCCC[C@H]1C[C@H]1CCCC/C=C\CC[C@@H](O)C(=O)N[C@@H](CO[C@@H]1O[C@@H](CO)[C@@H](O)[C@H](O)[C@@H]1OCC=C(C)C)[C@H](O)CCCCCCC[C@@H]1C[C@@H]1CCCCCCCCCC
IC50 [1]: > 50 µM

TP [2]: 56%
TP [3]: 56%
SMILES: CO[C@]12C=C[C@](C)(O1)[C@@H](OC(=O)/C=C/c1csc(C)n1)C[C@H]1C(C)=CC[C@H](C(C)C)[C@H]1/C=C\2COC1OCC(O)C(O)C1OC(C)=O (stereo partly drawn)

SMILES: CC(=O)O[C@@H]1C2=C(C)[C@@H](OC(=O)[C@H](O)[C@@H](NC(=O)c3ccccc3)c3ccccc3)C[C@@](O)([C@@H](OC(=O)c3ccccc3)c3ccccc3[C@H]1OC(C)=O)C2(C)C
IC50 (OVCAR-3; ovcar-3): 0.028 µM and 0.28 µM

MIC (Bacteria): 0.28 ug m/L
SMILES: Cc1cccc(C)c1SSCCNC(=O)/C(Cc1cc(F)cc(F)c1)=N/O

SMILES: CC(=O)OC1C(=O)[C@@]2(C)[C@H]([C@H](OC(=O)c3ccco3)[C@]3(O)C[C@H](OC(=O)[C@H](O)[C@@H](NC(=O)c4ccccc4)c4ccccc4)C(C)=C1C3(C)C)[C@]1(OC(C)=O)CO[C@@H]1C[C@@H]2O (stereo partly drawn)
IC50 (OVCAR-3; Homo sapiens, OVCAR-3): 0.0451 µM
IC50 (OVCAR-3; ovcar-3): 0.045 µM

MIC (Bacteria): 4.85 ug m/L
SMILES: O=C(NCCSSCCNC(=O)/C(Cc1ccc(O)c(Br)c1)=N/O)/C(Cc1ccc(O)c(Br)c1)=N/O [PSAMMAPLIN A]

SMILES: CC(=O)OC1C(=O)[C@@]2(C)[C@H]([C@H](OC(=O)c3ccc4ccccc4c3)[C@]3(O)C[C@H](OC(=O)[C@H](O)[C@@H](NC(=O)c4ccccc4)c4ccccc4)C(C)=C1C3(C)C)[C@]1(OC(C)=O)CO[C@@H]1C[C@@H]2O (stereo partly drawn)
IC50 (OVCAR-3; ovcar-3): > 11000 µM

SMILES: O=C(/C=C/c1cccs1)N/C=C/C[C@H]1C[C@H]2C[C@H](O)C[C@H](Cc3cccc(O)c3C(=O)O1)O2
IC50 (1A9): 0.0413 µM

SMILES: CCCCCCCCCC[C@H]1C[C@H]1CCCC/C=C\CC[C@@H](O)C(=O)N[C@@H](CO[C@@H]1O[C@@H](CO)[C@@H](O)[C@H](O)[C@@H]1OC/C=C(\C)CCC=C(C)C)[C@H](O)CCCCCCC[C@@H]1C[C@@H]1CCCCCCCCCC
IC50 [1]: 28 µM

SMILES: CCCCCCCCCC[C@H]1CC1CCCC/C=C\CC[C@@H](O)C(=O)N[C@@H](CO[C@@H]1OC(CO)[C@@H](O)[C@H](O)[C@@H]1OCC=C(C)C)[C@H](O)CCC/C=C\CCCC[C@@H]1C[C@@H]1CCCCCCCCCC (single isomer, unassigned)
IC50 [1]: > 50 µM

SMILES: CC/C=C\C=C/C(=O)N/C=C\C[C@H]1C[C@H]2C[C@H](O)C[C@H](Cc3cccc(O)c3C(=O)O1)O2
IC50 (1A9): 0.0707 µM

SMILES: CC/C=C\C=C/C(=O)N/C=C/C[C@H]1C[C@H]2C[C@H](O)C[C@H](Cc3cccc(O)c3C(=O)O1)O2 [APICULAREN A]
IC50 (1A9): 0.00078 µM

SMILES: CCNC1COC(OC2C(OC)OC(C)C(NOC3CC(O)C(SC(=O)c4c(C)c(F)c(OC5OC(C)C(O)C(OC)C5O)c(OC)c4OC)C(C)O3)C2O)CC1OC (stereo not drawn)
K obs (Nucleic Acid): 44 µM

SMILES: CC/C=C/C=C/C(=O)N/C=C/C[C@H](O)C[C@H]1C[C@H](OC(C)=O)C[C@H](Cc2cccc3c2C(=O)OC(C)(C)O3)O1
IC50 (1A9): 0.035 µM

SMILES: CCNC1COC(OC2C(OC)OC(C)C(NOC3CC(O)C(SC(=O)c4c(C)cc(OC5OC(C)C(O)C(OC)C5O)c(OC)c4OC)C(C)O3)C2O)CC1OC (stereo not drawn)
K obs (Nucleic Acid): 180 µM

SMILES: CCNC1COC(OC2C(OC)OC(C)C(NOC3CC(O)C(SC(=O)c4c(C)c(Br)c(OC5OC(C)C(O)C(OC)C5O)c(OC)c4OC)C(C)O3)C2O)CC1OC (stereo not drawn)
K obs (Nucleic Acid): 10 µM
